# Data published in ChEMBL document CHEMBL5724801, “EUbOPEN Chemogenomics Library - Multiplex” (2024).
# Several values for one entry are separate records, joined by “and”; a condition that tells them apart may be missing. Equal entries are not always repeated.
# Test system: U2OS
# Assay: Multiplex assay against U2OS
# Assay type: toxicity, cell-based
# Conditions: human
# Method in brief: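 Live cells carried four stains from seeding: Hoechst33342, BioTracker Green Microtubule Cytoskeleton Dye, MitoTracker Red and Annexin V Alexa Fluor 680. They were imaged on a CQ1 microscope at 37°C and 5% CO2 after compound addition. Using CellPathfinder machine-learning gating, cells were split into Hoechst high-intensity objects or normal cells, normal cells into healthy, pyknosed or fragmented nuclei, and pyknosed cells into mitotic or apoptotic; tubulin, mitochondrial-mass and membrane-permeability phenotypes are per cents of healthy-nucleus cells.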
# [1] = 12 h, 1 µM, compound concentration 1 uM
# [2] = 12 h, 10 µM, compound concentration 10 uM
# [3] = 24 h, 1 µM, compound concentration 1 uM
# [4] = 24 h, 10 µM, compound concentration 10 uM
# [5] = 48 h, 1 µM, compound concentration 1 uM
# [6] = 48 h, 10 µM, compound concentration 10 uM
compound,measurement,setting,value
COc1ccc2nc3ccc(OC)cc3c(SCCCN)c2c1.Cl,Population Apoptotic (%),[1],33.33% and 48.15%
same,Population Fragmented Nuclei (%),[1],5.01% and 5.7%
same,Population Healthy Nuclei (%),[1],88.22% and 80.31%
same,Population Hoechst High Intensity Objects (%),[1],0%
same,Population Membrane Permeable-Phenotype (%),[1],0.85% and 1.94%
same,Population Mitochondria Different-Phenotype (%),[1],0% and 12.26%
same,Population Mitotic Cells (%),[1],66.67% and 51.85%
same,Population Normal (%),[1],100%
same,Population Pyknosed Nuclei (%),[1],6.77% and 13.99%
same,Population Tubulin-Different-Phenotype (%),[1],1.14% and 0%
same,Total Cell Count,[1],399 and 193
same,Population Apoptotic (%),[2],50% and 100%
same,Population Fragmented Nuclei (%),[2],77.73% and 91.54%
same,Population Healthy Nuclei (%),[2],21.48% and 8.25%
same,Population Hoechst High Intensity Objects (%),[2],8.43% and 7.62%
same,Population Normal (%),[2],91.57% and 92.38%
same,Population Pyknosed Nuclei (%),[2],0.79% and 0.21%
same,Population Tubulin-Different-Phenotype (%),[2],28.57% and 40.17%
same,Total Cell Count,[2],1388 and 1535
same,Population Apoptotic (%),[3],29.73% and 51.52%
same,Population Fragmented Nuclei (%),[3],3.05% and 1.4%
same,Population Healthy Nuclei (%),[3],89.9% and 83.18%
same,Population Hoechst High Intensity Objects (%),[3],0%
same,Population Membrane Permeable-Phenotype (%),[3],0.85% and 2.81%
same,Population Mitochondria Different-Phenotype (%),[3],0% and 7.3%
same,Population Mitotic Cells (%),[3],70.27% and 48.48%
same,Population Normal (%),[3],100%
same,Population Pyknosed Nuclei (%),[3],7.05% and 15.42%
same,Population Tubulin-Different-Phenotype (%),[3],1.06% and 1.69%
same,Total Cell Count,[3],525 and 214
same,Population Apoptotic (%),[4],50% and 78.57%
same,Population Fragmented Nuclei (%),[4],75.02% and 91.84%
same,Population Hoechst High Intensity Objects (%),[4],12.85% and 7.48%
same,Population Mitotic Cells (%),[4],50% and 21.43%
same,Population Normal (%),[4],87.15% and 92.52%
same,Population Pyknosed Nuclei (%),[4],0.64% and 0.94%
same,Population Tubulin-Different-Phenotype (%),[4],6.62% and 18.52%
same,Total Cell Count,[4],1424 and 1617
same,Population Apoptotic (%),[5],46.15% and 46.51%
same,Population Fragmented Nuclei (%),[5],3.96% and 4.36%
same,Population Healthy Nuclei (%),[5],90.62% and 82.24%
same,Population Hoechst High Intensity Objects (%),[5],0%
same,Population Membrane Permeable-Phenotype (%),[5],1.03% and 0.76%
same,Population Mitochondria Different-Phenotype (%),[5],0% and 2.65%
same,Population Mitotic Cells (%),[5],53.85% and 53.49%
same,Population Normal (%),[5],100%
same,Population Pyknosed Nuclei (%),[5],5.42% and 13.4%
same,Population Tubulin-Different-Phenotype (%),[5],0.8% and 1.52%
same,Total Cell Count,[5],960 and 321
same,Population Apoptotic (%),[6],45% and 53.85%
same,Population Fragmented Nuclei (%),[6],69.73% and 94.1%
same,Population Hoechst High Intensity Objects (%),[6],23.54% and 11.4%
same,Population Mitotic Cells (%),[6],55% and 46.15%
same,Population Normal (%),[6],76.46% and 88.6%
same,Population Pyknosed Nuclei (%),[6],2.07% and 0.82%
same,Population Tubulin-Different-Phenotype (%),[6],6.23% and 18.52%
same,Total Cell Count,[6],1266 and 1798
COc1ccc2c(c1)C(C(=O)N(Cc1ccc(N(C)C)cc1)c1ccc(C(C)C)cc1)CCC2.Cl (stereo unspecified),Population Apoptotic (%),[1],70%
same,Population Fragmented Nuclei (%),[1],36% and 17%
same,Population Healthy Nuclei (%),[1],54% and 73%
same,Population Hoechst High Intensity Objects (%),[1],4% and 3%
same,Population Membrane Permeable-Phenotype (%),[1],8% and 9%
same,Population Mitochondria Different-Phenotype (%),[1],5% and 3%
same,Population Mitotic Cells (%),[1],29% and 30%
same,Population Normal (%),[1],95% and 96%
same,Population Pyknosed Nuclei (%),[1],9% and 8%
same,Population Tubulin-Different-Phenotype (%),[1],4% and 2%
same,Total Cell Count,[1],264 and 122
same,Population Apoptotic (%),[2],38% and 60%
same,Population Fragmented Nuclei (%),[2],27% and 16%
same,Population Healthy Nuclei (%),[2],50% and 60%
same,Population Hoechst High Intensity Objects (%),[2],4%
same,Population Membrane Permeable-Phenotype (%),[2],73% and 43%
same,Population Mitochondria Different-Phenotype (%),[2],55% and 73%
same,Population Mitotic Cells (%),[2],61% and 40%
same,Population Normal (%),[2],95%
same,Population Pyknosed Nuclei (%),[2],22% and 23%
same,Population Tubulin-Different-Phenotype (%),[2],80% and 58%
same,Total Cell Count,[2],224 and 113
same,Population Apoptotic (%),[3],75% and 100%
same,Population Fragmented Nuclei (%),[3],27% and 18%
same,Population Healthy Nuclei (%),[3],61% and 73%
same,Population Hoechst High Intensity Objects (%),[3],4% and 2%
same,Population Membrane Permeable-Phenotype (%),[3],5%
same,Population Mitochondria Different-Phenotype (%),[3],4% and 1%
same,Population Mitotic Cells (%),[3],24% and 0%
same,Population Normal (%),[3],95% and 97%
same,Population Pyknosed Nuclei (%),[3],11% and 7%
same,Population Tubulin-Different-Phenotype (%),[3],4% and 2%
same,Total Cell Count,[3],273 and 146
same,Population Apoptotic (%),[4],71% and 86%
same,Population Fragmented Nuclei (%),[4],25% and 20%
same,Population Healthy Nuclei (%),[4],50% and 57%
same,Population Hoechst High Intensity Objects (%),[4],2% and 9%
same,Population Membrane Permeable-Phenotype (%),[4],54% and 45%
same,Population Mitochondria Different-Phenotype (%),[4],42% and 53%
same,Population Mitotic Cells (%),[4],28% and 13%
same,Population Normal (%),[4],97% and 90%
same,Population Pyknosed Nuclei (%),[4],24% and 22%
same,Population Tubulin-Different-Phenotype (%),[4],49% and 48%
same,Total Cell Count,[4],224 and 115
same,Population Apoptotic (%),[5],80% and 93%
same,Population Fragmented Nuclei (%),[5],21% and 17%
same,Population Healthy Nuclei (%),[5],65% and 73%
same,Population Hoechst High Intensity Objects (%),[5],2% and 3%
same,Population Membrane Permeable-Phenotype (%),[5],10% and 6%
same,Population Mitochondria Different-Phenotype (%),[5],5% and 4%
same,Population Normal (%),[5],97% and 96%
same,Population Pyknosed Nuclei (%),[5],13% and 8%
same,Population Tubulin-Different-Phenotype (%),[5],3% and 2%
same,Total Cell Count,[5],369 and 203
same,Population Apoptotic (%),[6],73% and 92%
same,Population Fragmented Nuclei (%),[6],21% and 26%
same,Population Healthy Nuclei (%),[6],47% and 49%
same,Population Hoechst High Intensity Objects (%),[6],3% and 8%
same,Population Membrane Permeable-Phenotype (%),[6],43%
same,Population Mitochondria Different-Phenotype (%),[6],26% and 36%
same,Population Normal (%),[6],96% and 91%
same,Population Pyknosed Nuclei (%),[6],30% and 24%
same,Population Tubulin-Different-Phenotype (%),[6],31% and 42%
same,Total Cell Count,[6],265 and 126
